Measured values as given in ChEMBL document CHEMBL3351997, “Synthesis of novel tylophorine derivatives and evaluation of their anti-inflammatory activity” (ACS Med Chem Lett, 2014).

Assays:
[1] = Antiinflammatory activity against BALB/c mouse splenocytes assessed as inhibition of LPS-induced TNFalpha production after 24 hrs by ELISA; format: functional, cell-based; settings: Splenocyte
Outline: (§1)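 Splenocytes from BALB/c mice were cultured with LPS (100 ng/mL) plus compound for 4 h or 24 h. TNF-α in the supernatants was measured by ELISA. Values are mean ± SD of at least three independent experiments, each run in duplicate.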

RAW264.7 [2] = test: Antiinflammatory activity against mouse RAW264.7 cells assessed as inhibition of LPS-induced TNFalpha production after 6 hrs by ELISA; format: functional, cell-based; settings: RAW264.7, 6 h
RAW264.7 [3] = test: Cytotoxicity against mouse RAW264.7 cells after 48 hrs by MTT assay; format: cell-based; settings: RAW264.7, 48 h
Outline: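 Raw 264.7 murine macrophages were cultured with a range of compound concentrations for 48 h, with vehicle-treated cells as control. The 50% cytotoxic concentration (CC50) was determined, with values representative of three experiments.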

[4] = Antiinflammatory activity against BALB/c mouse splenocytes assessed as inhibition of LPS-induced TNFalpha production after 4 hrs by ELISA; format: functional, cell-based; settings: Splenocyte; outline: as §1
T-cell [5] = test: Induction of Foxp3 expression in B6 Foxp3-GFP mouse CD4-positive T cells assessed as increase in iTregs at 1 uM after 3 days by flow cytometry; format: functional
Outline: (§2)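 Naive CD4+ T cells were sorted from B6 Foxp3-GFP reporter mice and cultured with compound plus TGF-β (5 ng/mL) for 3 days. Harvested cells were read by flow cytometry as the percentage of GFP+ (Foxp3+) iTregs. Values are mean ± SD of at least three independent experiments, each run in duplicate.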

T-cell [6] = test: Inhibition of Foxp3 expression in B6 Foxp3-GFP mouse CD4-positive T cells assessed as iTregs at 100 nM after 3 days by flow cytometry; format: functional; settings: for inhibition at 0.1 µM: Mus musculus, T-cell, 72 h; outline: as §2
T-cell [7] = test: Induction of Foxp3 expression in B6 Foxp3-GFP mouse CD4-positive T cells assessed as increase in iTregs at 100 nM after 3 days by flow cytometry; format: functional; outline: as §2
[8] = Solubility of the compound in water; format: physicochemical; settings: buffer
T-cell [9] = test: Induction of Foxp3 expression in B6 Foxp3-GFP mouse CD4-positive T cells at 100 nM after 3 days by flow cytometry in presence of 5 ng/ml TGF-beta (reference value: 37.15 %); format: functional; outline: as §2
T-cell [10] = test: Induction of Foxp3 expression in B6 Foxp3-GFP mouse CD4-positive T cells at 1 nM after 3 days by flow cytometry in presence of 5 ng/ml TGF-beta (reference value: 37.15 %); format: functional; outline: as §2
T-cell [11] = test: Induction of Foxp3 expression in B6 Foxp3-GFP mouse CD4-positive T cells at 1 uM after 3 days by flow cytometry in presence of 5 ng/ml TGF-beta (reference value: 37.15 %); format: functional; outline: as §2
T-cell [12] = test: Induction of Foxp3 expression in B6 Foxp3-GFP mouse CD4-positive T cells at 1 nM after 3 days by flow cytometry in presence of 5 ng/ml TGF-beta; format: functional; outline: as §2
T-cell [13] = test: Induction of Foxp3 expression in B6 Foxp3-GFP mouse CD4-positive T cells at 10 nM after 3 days by flow cytometry in presence of 5 ng/ml TGF-beta (reference value: 37.15 %); format: functional; outline: as §2
[14] = Solubility of the compound in DMSO; format: physicochemical
RAW264.7 [15] = test: Cytotoxicity against mouse RAW264.7 cells assessed as cell death at 1 uM after 48 hrs by MTT assay; format: cell-based; settings: raw264.7, 48 h

Row | SMILES | IC50 [1] [µM] | IC50 (RAW264.7 [2]) [µM] | IC50 (RAW264.7 [3]) [µM] | IC50 [4] [µM] | Activity (T-cell [5]) [%] | other results
1 | COc1cc2cc(C(=O)NCCCCCCO)c3cc(OC)c(OC)cc3c2cc1OC | 317 | 236 | 305 | 251 | 7 | –
2 | COC(=O)[C@@H]1CCCN1Cc1cc2cc(OC)c(OC)cc2c2cc(OC)c(OC)cc12 | 275 | 216 | 469 | 153 | 19 | –
3 | COc1cc2c3c(c4cc(OC)c(OC)cc4c2cc1OC)CN1CCCC1C3.O=C(O)c1ccccc1 (centres undefined) [TYLOPHORINE BENZOIC ACID SALT] | – | – | – | – | – | inhibition (INH) (T-cell [6]): 1%
4 | COc1cc2cc(CN3CCC[C@H]3C(=O)O)c3cc(OC)c(OC)cc3c2cc1OC | 231 | 200 | 418 | 234 | 2 | –
5 | COc1cc2c3c(c4cc(OC)c(OC)cc4c2cc1OC)[C@@H](O)[C@H]1CCCN1C3 | 0.783 | 0.238 | 0.242 | 0.133 | – | Activity (T-cell [7]): 12%
6 | COc1cc2c3c(c4cc(OC)c(OC)cc4c2cc1OC)CN1CCCC1C3.O=C(O)CC(O)C(=O)O (centres undefined) [TYLOPHORINE 2-HYDROXYSUCCINIC ACID SALT] | – | – | – | – | – | solubility [8]: soluble
7 | COc1cc(/C=C/C(=O)O)ccc1O.COc1cc2c3c(c4cc(OC)c(OC)cc4c2cc1OC)CN1CCCC1C3 (centres undefined) | 0.329 | 0.135 | 0.093 | 0.213 | – | Activity (T-cell [7]): 0.8%
8 | COC(=O)[C@@H]1CCCN1C(=O)c1cc2cc(OC)c(OC)cc2c2cc(OC)c(OC)cc12 | 363 | 217 | 320 | 211 | 5 | –
9 | COC(=O)CCCCCNCc1cc2cc(OC)c(OC)cc2c2cc(OC)c(OC)cc12 | 213 | 227 | 515 | 115 | 47 | –
10 | COc1cc2c3c(c4cc(OC)c(OC)cc4c2cc1OC)CN1CCCC1C3.O=C(O)c1cc(S(=O)(=O)O)ccc1O (centres undefined) | 0.16 | 0.283 | 0.16 | 0.21 | – | Activity (T-cell [7]): 29%
11 | COc1cc2c3c(c4cc(OC)c(OC)cc4c2cc1OC)CN1CCCC1C3.O=C(O)c1ccccc1O (centres undefined) [TYLOPHORINE SALICYLIC ACID SALT] | – | – | – | – | – | inhibition (INH) (T-cell [6]): 4%
12 | COc1cc2cc(CN3CCC(O)CC3)c3cc(OC)c(OC)cc3c2cc1OC | 273 | 231 | 132 | 265 | 5 | –
13 | COc1cc2c3c(c4cc(OC)c(OC)cc4c2cc1OC)[C@H](O)[C@H]1CCCN1C3 | 0.965 | 0.817 | 1.16 | 0.61 | – | Activity (T-cell [7]): 5%
14 | COC(=O)CCCCCNC(=O)c1cc2cc(OC)c(OC)cc2c2cc(OC)c(OC)cc12 | 257 | 241 | 423 | 156 | 16 | –
15 | COC(=O)C1CCCCN1C(=O)c1cc2cc(OC)c(OC)cc2c2cc(OC)c(OC)cc12 (centres undefined) | 329 | 227 | 116 | 301 | 7 | –
16 | COc1cc2c3c(c4cc(OC)c(OC)cc4c2cc1OC)[C@@H](O)[C@@H]1CCCN1C3 | 1.29 | 0.35 | 1.06 | 0.37 | – | Activity (T-cell [7]): 29%
17 | COc1cc2cc(CN3CCCCC3CO)c3cc(OC)c(OC)cc3c2cc1OC (centres undefined) | 92 | 41 | 513 | 38 | 41 | Activity (T-cell [9]): 51.92%; Activity (T-cell [10]): 40.42%; Activity (T-cell [11]): 73.94%; Activity (T-cell [12]): 100%; Activity (T-cell [13]): 41.25%
18 | COc1cc2cc(CN3CCC[C@H]3CO)c3cc(OC)c(OC)cc3c2cc1OC | 304 | 307 | 422 | 265 | 0.2 | –
19 | COc1cc2c3c(c4cc(OC)c(OC)cc4c2cc1OC)CN1CCCC1C3.O=C(O)c1ccc(O)cc1 (centres undefined) [TYLOPHORINE P-HYDROXYBENZOIC ACID SALT] | 0.972 | 0.511 | 0.651 | 0.76 | – | inhibition at 0.1 µM (T-cell [6]): 5%
20 | COc1cc2cc(CN3CCCCC3C(=O)O)c3cc(OC)c(OC)cc3c2cc1OC (centres undefined) | 389 | 354 | 357 | 292 | 0.7 | –
21 | COc1cc2c3c(c4cc(OC)c(OC)cc4c2cc1OC)CN1CCCC1C3.I (centres undefined) [TYLOPHORINE HYDROIODIDE] | – | – | – | – | – | inhibition (INH) (T-cell [6]): 12%
22 | COc1cc2c3c(c4cc(OC)c(OC)cc4c2cc1OC)CN1CCC[C@H]1C3 [(S)-TYLOPHORINE] | – | – | – | – | – | inhibition at 0.1 µM (T-cell [6]): 44%
23 | CC1(C)C2CC[C@]1(S(=O)(=O)O)C(=O)C2.COc1cc2c3c(c4cc(OC)c(OC)cc4c2cc1OC)CN1CCCC1C3 (centres undefined) | 0.338 | 0.027 | 0.033 | 0.03 | – | inhibition at 0.1 µM (T-cell [6]): 2%
24 | COc1cc2c3c(c4cc(OC)c(OC)cc4c2cc1OC)CN1CCCC1C3.Nc1ccc(S(=O)(=O)O)cc1 (centres undefined) [TYLOPHORINE P-AMINOBENZENESULFONIC ACID SALT] | 0.193 | 0.248 | 0.175 | 0.215 | – | inhibition at 0.1 µM (T-cell [6]): 3%
25 | COc1cc2c3c(c4cc(OC)c(OC)cc4c2cc1OC)[C@H](O)[C@@H]1CCCN1C3 | 0.097 | 0.036 | 0.053 | 0.02 | – | Activity (T-cell [9]): 40%; solubility [14]: soluble; Activity (T-cell [7]): 39%; Activity (RAW264.7 [15]): Toxic
26 | COc1cc2c3c(c4cc(OC)c(OC)cc4c2cc1OC)CN1CCCC1C3 (racemic) [(+/-)-TYLOPHORINE] | – | – | – | – | – | inhibition (INH) (T-cell [6]): 34%
